Active and inactive are the calls of the source. No cut-off for these calls is given here.

One data set has as its target CYP2D6 (Homo sapiens, UniProt P10635). Description: Drug metabolism in human liver microsomes assessed as CYP2D6-medited compound metabolism at 1 uM after 15 to 30 mins by LC-MS/MS analysis. The class given is ADME. To be noted: read-out: Drug metabolism. A digest of the protocol: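 Human liver microsomes (1 mg/mL) with 1 µM test substance and 3 mM NADPH (final) in 50 mM potassium phosphate, pH 7.4, at 37 °C; stopped after 15–30 min with 3 volumes methanol. Metabolic rate taken from slope, with and without 4 µM quinidine (final). The quinidine-resistant fraction was assigned to other enzymes; CYP2D6 contribution = total minus that fraction.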

The target in data set [1] is T1, Sodium-dependent serotonin transporter (Homo sapiens, UniProt P31645). Put plainly: Displacement of [3H]-citalopram from human SERT expressed in HEK293 cell membranes after 60 mins by liquid scintillation counting. The method in brief:
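Membranes from cells expressing human serotonin transporter; [3H]citalopram radioligand. Ki from IC50 via Cheng–Prusoff (radioligand concentration and Kd). Ki values are means of two or three independent experiments.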
A general note: Displacement assays read how much labelled ligand stays bound in the presence of the test substance.

The target of data set [2] is T1, Sodium-dependent serotonin transporter. Description: Inhibition of human SERT expressed in CHO cells assessed as reduction in [3H]5-HT uptake preincubated for 10 mins followed by [3H]5-HT addition measured after 20 mins by liquid scintillation counting. The format is cell-based. The method in brief:
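CHO cells stably expressing human serotonin transporter; compound or DMSO in reaction buffer pre-incubated with cells at 37 °C for 10 min, then [3H]5-HT plus compound added and incubated 37 °C for 20 min. Cells rinsed twice, lysed, radioactivity counted. IC50 values are means of at least three independent experiments.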

The subject of another data set is Rattus norvegicus. Description: Increase in serotonin levels in Crlj:WI rat frontal cortex assessed as at 10 mg/kg, po administered as single dose at 3 hrs post perfusion by microdialysis relative to baseline control. The class given is functional, organism-based. A digest of the protocol: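 Frontal cortex microdialysis in rats. Dialysate (10 µL per 5-min collection, at 20-min intervals) was injected automatically into HPLC for 5-HT. Oral dosing followed at least 3 h of perfusion, once baseline was stable, and sampling continued 3 h after dosing.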

T1 sequence (P31645 whole entry): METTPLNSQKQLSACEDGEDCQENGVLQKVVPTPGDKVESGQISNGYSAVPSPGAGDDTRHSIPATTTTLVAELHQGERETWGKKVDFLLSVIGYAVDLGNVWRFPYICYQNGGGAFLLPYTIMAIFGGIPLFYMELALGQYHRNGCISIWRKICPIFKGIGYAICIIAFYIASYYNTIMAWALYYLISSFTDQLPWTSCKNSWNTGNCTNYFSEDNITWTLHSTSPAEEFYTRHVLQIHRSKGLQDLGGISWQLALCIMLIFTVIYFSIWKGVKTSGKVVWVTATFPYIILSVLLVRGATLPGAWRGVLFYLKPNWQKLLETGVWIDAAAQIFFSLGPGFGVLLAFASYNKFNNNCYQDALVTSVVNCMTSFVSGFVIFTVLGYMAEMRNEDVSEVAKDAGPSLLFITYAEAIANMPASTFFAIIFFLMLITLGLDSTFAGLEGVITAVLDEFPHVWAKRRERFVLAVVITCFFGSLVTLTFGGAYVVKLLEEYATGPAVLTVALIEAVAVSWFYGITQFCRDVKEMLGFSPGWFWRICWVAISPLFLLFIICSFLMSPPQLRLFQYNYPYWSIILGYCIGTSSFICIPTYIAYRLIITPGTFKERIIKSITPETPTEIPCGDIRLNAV
Sequence of CYP2D6 (P10635 whole entry): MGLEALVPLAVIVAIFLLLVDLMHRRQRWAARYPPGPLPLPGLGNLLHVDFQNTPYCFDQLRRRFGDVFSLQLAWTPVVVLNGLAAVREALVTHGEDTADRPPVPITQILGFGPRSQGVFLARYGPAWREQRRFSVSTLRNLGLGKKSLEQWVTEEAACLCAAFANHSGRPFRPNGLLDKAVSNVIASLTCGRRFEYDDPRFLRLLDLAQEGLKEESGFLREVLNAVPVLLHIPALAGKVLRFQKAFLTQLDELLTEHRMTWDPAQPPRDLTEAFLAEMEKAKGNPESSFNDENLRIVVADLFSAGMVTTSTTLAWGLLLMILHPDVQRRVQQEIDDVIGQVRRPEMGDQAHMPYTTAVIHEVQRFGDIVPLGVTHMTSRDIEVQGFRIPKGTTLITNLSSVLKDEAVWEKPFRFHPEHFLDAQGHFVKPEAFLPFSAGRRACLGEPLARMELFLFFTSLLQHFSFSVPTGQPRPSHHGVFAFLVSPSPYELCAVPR

`COCCOc1cc(Br)cc(CC2CCN(CCc3ccc4c(c3)C(=O)CCO4)CC2)c1`: the metabolised at 1 µM at CYP2D6 came out at 14%. In data set [1], the Ki (in general, a dissociation constant, usually derived from enzyme kinetics or from competition with a known ligand) amounted to 5.32 nM.

`COCCOc1cc(CC2CCN(CCc3ccc4c(c3)C(=O)CCC4)CC2)ccc1Br`: the metabolised at 1 µM at CYP2D6 is 11.8%. The Ki in data set [1] was 0.67 nM.

As to `COCCOc1cccc(CC2CCN(CCc3cc4c(cc3Cl)OCCO4)CC2)c1Br`, the Ki in data set [1] turned out to be 74.6 nM.

On to `COCCOc1cc(CC2CCN(CCc3ccc4c(c3)OCCC4)CC2)ccc1Br`, for which the metabolised at 1 µM on CYP2D6 stood at 6.8%. Moreover, the affinity in data set [1] corresponds to a Ki of 5.4 nM.

As for `COCCOc1cc(CC2CCN(CCc3ccc4c(c3)C(=O)CCO4)CC2)ccc1C`, at CYP2D6, the metabolised at 1 µM was found to be 48.5%. Further, the concentration for half-maximal inhibition (IC50) (usually the point on the concentration scale where inhibition reaches its midpoint) in data set [2] turned out to be 45.3 nM. This compound also returned a Ki in data set [1] of 5.25 nM.

Take `COCCOc1cc(CC2CCN(CCc3ccc4c(c3)C(O)CCO4)CC2)ccc1Br` (stereo not given): the metabolised at 1 µM at CYP2D6 came out at 36.4%. Affinity in data set [1] was put at a Ki of 8.44 nM.

Consider `COCCOc1cc(CC2CCN(CCc3ccc4c(c3)OCCC4=O)CC2)ccc1Br`, for which the metabolised at 1 µM on CYP2D6 stood at 3.6%. The same compound yielded a Ki in data set [1] of 1.41 nM.

On to `COCCOc1cc(CC2CCN(CCc3ccc4c(c3)C(=O)CCO4)CC2)ccc1Br`, for which the outcome in the data set on Rattus norvegicus was Active. Further, at CYP2D6, the metabolised at 1 µM is 0%.

As for `COCCOc1cc(CC2CCN(CCc3ccc4c(c3)C(=O)CCCO4)CC2)ccc1Br`, on CYP2D6, the metabolised at 1 µM was 4.2%. The Ki in data set [1] is 1.17 nM.

With `CCc1ccc(CC2CCN(CCc3ccc4c(c3)C(=O)CCO4)CC2)cc1OCCOC`, the metabolised at 1 µM on CYP2D6 worked out at 18.4%. Besides, the inhibition constant Ki in data set [1] came out at 9.85 nM.

In turn, `COCCOc1cc(CC2CCN(CCc3ccc4c(c3)C(=O)CCO4)CC2)ccc1C(C)C` yielded a Ki in data set [1] of 246 nM.

With `COCCOc1cc(Br)cc(CC2CCN(CCc3ccc4c(c3)OCCO4)CC2)c1`, the metabolised at 1 µM at CYP2D6 amounted to 49.4%. The compound further came in with a Ki in data set [1] of 18.5 nM.

`COCCOc1cc(CC2CCN(CCc3ccc4c(c3)C(=O)CCO4)CC2)ccc1F` displayed a Ki in data set [1] of 111 nM.

As to `COCCOc1cccc(CC2CCN(CCc3ccc4c(c3)C(=O)CCO4)CC2)c1`, in data set [1], the affinity corresponds to a Ki of 202 nM.

The compound `COCCOc1cc(CC2CCN(CCc3ccc4c(c3)C(=O)CCO4)CC2)ccc1I` showed a Ki in data set [1] of 0.41 nM.

Regarding `COCCOc1cc(CC2CCN(CCc3ccc4c(c3)C(=O)CCO4)CC2)ccc1Cl`, the metabolised at 1 µM on CYP2D6 turned out to be 53.5%. In addition, the IC50 in data set [2] came out at 16.4 nM. The same compound came in with a Ki in data set [1] of 3.37 nM.

For the compound `COCCOc1cc(Br)cc(CC2CCN(CCc3cc4c(cc3Cl)OCCO4)CC2)c1`, the metabolised at 1 µM at CYP2D6 was 64.4%. Moreover, in data set [1], affinity was put at a Ki of 14.1 nM.

In the case of `COCCOc1ccc(Br)c(CC2CCN(CCc3cc4c(cc3Cl)OCCO4)CC2)c1`, at CYP2D6, the metabolised at 1 µM came to 86%.

As to `COCCOc1cc(CC2CCN(CCc3ccc4c(c3)OCCO4)CC2)ccc1Br`, the metabolised at 1 µM on CYP2D6 stood at 55.6%. The Ki in data set [1] was determined as 2.39 nM.

With `COCCOc1cc(CC2CCN(CCc3cc4c(cc3Cl)OCCO4)CC2)ccc1Br`, at CYP2D6, the metabolised at 1 µM came out at 75.6%. The Ki in data set [1] was 5.47 nM.

Take `COCCOc1cc(CC2CCN(CCc3ccc4c(c3)CCCO4)CC2)ccc1Br`: at CYP2D6, the metabolised at 1 µM stood at 0%. The compound also returned a Ki in data set [1] of 1.74 nM.

`COCCOc1cc(CC2CCN(CCc3ccc4c(c3)S(=O)(=O)CCO4)CC2)ccc1Br`: the metabolised at 1 µM at CYP2D6 came to 55.8%. The same compound registered a Ki in data set [1] of 2.59 nM.

The record behind these values is ChEMBL document CHEMBL4219078, “Discovery of DSP-1053, a novel benzylpiperidine derivative with potent serotonin transporter inhibitory activity and partial 5-HT1A receptor agonistic activity” (Bioorg Med Chem, 2018).
